The record followed here is ChEMBL document CHEMBL2390864, “Artemisinin-derived dimer phosphate esters as potent anti-cytomegalovirus (anti-CMV) and anti-cancer agents: a structure-activity study” (Bioorg Med Chem, 2013).

As a reminder, the EC50 is the concentration needed to bring the measured effect to its halfway point. A low value points to higher potency in that assay. In general, IC50 refers to the concentration that inhibits the measured activity by half.

Data set [1] can be described thus: Selectivity index, ratio of CC50 for HFF to EC50 for Cytomegalovirus.
The test system of data set [2] is Cytomegalovirus. Nature of the data set: Antiviral activity against Cytomegalovirus infected in HFF after 72 hrs by luciferase reporter gene assay. Format: functional, organism-based. The following applies: Human betaherpesvirus 5, 72 h. In a few lines: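 Human foreskin fibroblasts (HFFs) were infected with CMV and treated with compound across a dose range. Luciferase activity was read at 72 h post infection as a marker of late CMV gene expression. EC50 was derived from this read-out.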

Data set [3] is described as follows: Cytotoxicity against human JURKAT-TALL cells after 48 hrs by Alamar Blue assay. Format: functional, cell-based. In a few lines:
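Jurkat T-ALL cells were treated with compound for 48 h, and growth inhibition was read by AlamarBlue assay to give IC50.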
(In general: Resazurin is reduced to fluorescent resorufin, in cell work by metabolically active cells.)

For data set [4], the system named is PBMC. Nature of the data set: Cytotoxicity against PHA-stimulated human PBMC cells after 48 hrs by Alamar Blue assay. Format: cell-based. In a few lines: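 PBMCs came from 4 consenting healthy volunteers and were stimulated with phytohemagglutinin (10 µg/ml) for 24 h. Drug or vehicle was then added for a further 48 h, and viability was read by AlamarBlue. IC50 is the average of 4 experiments, each run in triplicate.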

Data set [5] is described as follows: Therapeutic index, ratio of IC50 for PHA-stimulated human PBMC cells to IC50 for human JURKAT-TALL cells. As to conditions: PHA-stimulated PBMC cells versus JURKAT-TALL cells, read-out: Ratio IC50. Format: cell-based. In a few lines:
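The therapeutic index is the IC50 in PHA-stimulated PBMCs (PHA 10 µg/ml for 24 h, then drug for 48 h, AlamarBlue) divided by the IC50 in Jurkat cells (drug for 48 h, AlamarBlue).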

Turning to `C[C@H]1[C@@H](CC(COP(=O)(Oc2ccccc2)Oc2ccccc2)C[C@H]2O[C@@H]3O[C@@]4(C)CC[C@H]5[C@H](C)CC[C@@H]([C@H]2C)[C@@]35OO4)O[C@@H]2O[C@@]3(C)CC[C@H]4[C@H](C)CC[C@@H]1[C@@]24OO3` (stereo partly specified), the “Ratio CC50/EC50” value in data set [1] is listed as 1500. The compound further showed an EC50 in data set [2] of 39 nM. Further, the IC50 came to 100 nM in data set [3] and 1480 nM in data set [4]. In addition, the selectivity ratio in data set [5] was 14.8.

`C[C@H]1[C@@H](CC(COP(=O)(Oc2ccc(Cl)cc2)Oc2ccc(Cl)cc2)C[C@H]2O[C@@H]3O[C@@]4(C)CC[C@H]5[C@H](C)CC[C@@H]([C@H]2C)[C@@]35OO4)O[C@@H]2O[C@@]3(C)CC[C@H]4[C@H](C)CC[C@@H]1[C@@]24OO3` (stereo partly specified): a half-maximal response in data set [2] (EC50) required 66 nM. For the same compound, the results for the IC50 in data set [3] and in data set [4] were 152 nM and greater than 40000 nM, respectively. Besides, the selectivity ratio in data set [5] is greater than 263.

As to `CC(C)c1ccc(OP(=O)(OCC(C[C@H]2O[C@@H]3O[C@@]4(C)CC[C@H]5[C@H](C)CC[C@@H]([C@H]2C)[C@@]35OO4)C[C@H]2O[C@@H]3O[C@@]4(C)CC[C@H]5[C@H](C)CC[C@@H]([C@H]2C)[C@@]35OO4)Oc2ccc(C(C)C)cc2)cc1` (stereo partly specified), the EC50 in data set [2] turned out to be 300 nM. The results for the IC50 in data set [3] and in data set [4] were 511 nM and greater than 40000 nM, respectively. Besides, in data set [5], the selectivity ratio is greater than 78.3.

Compound `Cc1cccc(C)c1OP(=O)(OCC(C[C@H]1O[C@@H]2O[C@@]3(C)CC[C@H]4[C@H](C)CC[C@@H]([C@H]1C)[C@@]24OO3)C[C@H]1O[C@@H]2O[C@@]3(C)CC[C@H]4[C@H](C)CC[C@@H]([C@H]1C)[C@@]24OO3)Oc1c(C)cccc1C` (stereo partly specified) showed a half-maximal effective concentration (EC50) in data set [2] of 71 nM. For the same compound, the values for the IC50 in data set [3] and in data set [4] were 296 nM and greater than 40000 nM, respectively. For the same compound, in data set [5], the selectivity ratio was greater than 135.

For `C[C@H]1[C@@H](CC(COP(=O)(OC2CCCCC2)OC2CCCCC2)C[C@H]2O[C@@H]3O[C@@]4(C)CC[C@H]5[C@H](C)CC[C@@H]([C@H]2C)[C@@]35OO4)O[C@@H]2O[C@@]3(C)CC[C@H]4[C@H](C)CC[C@@H]1[C@@]24OO3` (stereo partly specified), in data set [2], a half-maximal response (EC50) required 44 nM. For the same compound, the IC50 was 287 nM in data set [3] and 2030 nM in data set [4]. The selectivity ratio in data set [5] was 7.1.

Take `C[C@H]1[C@@H](CC(COP(=O)(O)Oc2ccccc2)C[C@H]2O[C@@H]3O[C@@]4(C)CC[C@H]5[C@H](C)CC[C@@H]([C@H]2C)[C@@]35OO4)O[C@@H]2O[C@@]3(C)CC[C@H]4[C@H](C)CC[C@@H]1[C@@]24OO3` (stereo partly specified): the EC50 in data set [2] was greater than 300 nM. Also, the values for the 50% inhibitory concentration (IC50) in data set [3] and in data set [4] were 7440 nM and greater than 40000 nM, respectively.

As for `C[C@H]1[C@@H](CC(CO)C[C@H]2O[C@@H]3O[C@@]4(C)CC[C@H]5[C@H](C)CC[C@@H]([C@H]2C)[C@@]35OO4)O[C@@H]2O[C@@]3(C)CC[C@H]4[C@H](C)CC[C@@H]1[C@@]24OO3` (stereo partly specified), the response in data set [2] was half-maximal at 160 nM (EC50).

For the compound `C[C@H]1[C@@H](CC(COP(=S)(Oc2ccccc2)Oc2ccccc2)C[C@H]2O[C@@H]3O[C@@]4(C)CC[C@H]5[C@H](C)CC[C@@H]([C@H]2C)[C@@]35OO4)O[C@@H]2O[C@@]3(C)CC[C@H]4[C@H](C)CC[C@@H]1[C@@]24OO3` (stereo partly specified), the EC50 in data set [2] was 78 nM. In addition, the half-maximal inhibitory concentration (IC50) in data set [3] is 1750 nM; in data set [4], greater than 40000 nM. For the same compound, the selectivity ratio in data set [5] is greater than 22.9.

Consider `C[C@H]1[C@@H](CC(COP2(=O)Oc3ccccc3-c3ccccc3O2)C[C@H]2O[C@@H]3O[C@@]4(C)CC[C@H]5[C@H](C)CC[C@@H]([C@H]2C)[C@@]35OO4)O[C@@H]2O[C@@]3(C)CC[C@H]4[C@H](C)CC[C@@H]1[C@@]24OO3` (stereo partly specified), for which the EC50 in data set [2] worked out at 72 nM. In addition, the IC50 in data set [3] is 220 nM; in data set [4], 2280 nM. For the same compound, in data set [5], the selectivity ratio was found to be 10.4.

As to `C[C@H]1[C@@H](CC(COP2(=S)Oc3ccccc3-c3ccccc3O2)C[C@H]2O[C@@H]3O[C@@]4(C)CC[C@H]5[C@H](C)CC[C@@H]([C@H]2C)[C@@]35OO4)O[C@@H]2O[C@@]3(C)CC[C@H]4[C@H](C)CC[C@@H]1[C@@]24OO3` (stereo partly specified), a half-maximal response in data set [2] (EC50) required 70 nM. In addition, the IC50 is 1930 nM in data set [3] and greater than 40000 nM in data set [4]. Also, in data set [5], the selectivity ratio is greater than 20.7.

In data set [2], `CO[C@H]1O[C@@H]2O[C@@]3(C)CC[C@H]4[C@H](C)CC[C@@H]([C@H]1C)[C@@]24OO3` registered an EC50 of 5300 nM. The IC50 in data set [3] is greater than 30000 nM; in data set [4], greater than 100000 nM.

On to `COc1cccc2c1C(=O)c1c(O)c3c(c(O)c1C2=O)C[C@@](O)(C(=O)CO)C[C@@H]3O[C@H]1C[C@H](N)[C@H](O)[C@H](C)O1` [DOXORUBICIN], for which the IC50 in data set [3] stood at 9.6 nM; in data set [4], 271 nM.

As for `C[C@H]1[C@H](OC(=O)CCC(=O)O)O[C@@H]2O[C@@]3(C)CC[C@H]4[C@H](C)CC[C@@H]1[C@@]24OO3` [SODIUM ARESUNATE], the EC50 in data set [2] turned out to be 18500 nM. The IC50 was 6890 nM in data set [3] and 27400 nM in data set [4]. Moreover, the selectivity ratio in data set [5] amounted to 4.
